Laboratory results reported in ChEMBL document CHEMBL1152213, “Design, synthesis and antiviral efficacy of a series of potent chloropyridyl ester-derived SARS-CoV 3CLpro inhibitors” (Bioorg Med Chem Lett, 2008).
Active and inactive are the calls of the source. No cut-off for these calls is given here.

test system: SARS-CoV; assay: Antiviral activity against SARS-CoV Urbani in african green monkey Vero E6 cells assessed as cell viability after 48 hrs; format: functional, organism-based; settings: Severe acute respiratory syndrome-related coronavirus

For CC(C)(C)OC(=O)N[C@@H]1C(=O)N2[C@@H]1SC(C)(C)[C@@H]2C(=O)Oc1cncc(Cl)c1, which IC50 is on record?
Its IC50 is > 100000 nM.

With CC(=O)n1ccc2c(C(=O)Oc3cncc(Cl)c3)cccc21 as the compound, how does the IC50 read?
Its IC50 is 1080 nM.

Which IC50 does the source give for O=C(Oc1cncc(Cl)c1)c1cccc2cc[nH]c12 here?
The IC50 was 80 nM.

For O=C(Oc1cncc(Cl)c1)c1ccc2cc[nH]c2c1, which IC50 is on record?
The IC50 was 230 nM.

O=C(Oc1cncc(Cl)c1)c1ccc2c(ccn2S(=O)(=O)c2cccc([N+](=O)[O-])c2)c1 was tested. Which IC50 did it give?
The IC50 was 89 nM.

How did the IC50 turn out when Cc1ccc(S(=O)(=O)n2ccc3cc(C(=O)Oc4cncc(Cl)c4)ccc32)cc1 was run?
Its IC50 is 370 nM.

With O=C(On1nnc2ccccc21)c1ccc2[nH]ccc2c1 as the compound, how does the IC50 read?
Its IC50 is 200 nM.

O=C(Oc1cncc(Cl)c1)c1ccc2[nH]ccc2c1 was tested. Which IC50 did it give?
The IC50 was 310 nM.

With CC(=O)n1ccc2cc(C(=O)Oc3cncc(Cl)c3)ccc21 as the compound, how does the IC50 read?
Its IC50 is 400 nM.

CC(=O)N1Cc2ccccc2C[C@H]1C(=O)Oc1cncc(Cl)c1 was tested. Which IC50 did it give?
Its IC50 is 140 nM.

molecular target: Replicase polyprotein 1a (Severe acute respiratory syndrome-related coronavirus) (UniProt P0C6U8); assay: Inhibition of SARS 3Clpro measured by rate of reaction; settings: not given
Summary of the method: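 Full-length authentic enzyme at 100 nM in 50 mM HEPES pH 7.5 with 1 mM DTT and 0.01 mg/mL BSA. IC50 taken from reaction rates across increasing inhibitor concentrations.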

With CC(=O)n1ccc2c(C(=O)Oc3cncc(Cl)c3)cccc21 as the compound, how does the Activity read?
Its Activity is “inactive”.

How did the Activity turn out when CC(=O)n1ccc2cc(C(=O)Oc3cncc(Cl)c3)ccc21 was run?
The Activity was “inactive”.
